Screens as filed in PubChem BioAssay.
Only some compounds are listed: those with a hit (about 1.8% of all), similar ones and a draw of the others.
STEP block: STEP phosphatase inhibitors, primary screen, biochemical, fluorescence intensity, uHTS. Tyrosine-protein phosphatase non-receptor type 5 (Homo sapiens), P54829. recombinant STEP, OMFP fluorogenic substrate. inhibition, % at 20 µM. actives 0.25% (n = 360,000). AID 588621, 2011;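 active = inhibition at 20 µM, scaled per plate between control wells, above about 37%, limit read from the data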
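System: STEP phosphatase, cell-free reaction; Buffer or medium: Bis-Tris pH 6.0 buffer with DTT, detergent; Incubation: 20 min at room temperature, dark; Measured by: fluorescence, 480/540 nm.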
SUMO1-SIM PPI: modulators of SUMO1 protein-protein interactions, primary screen, biochemical, uHTS; Small ubiquitin-related modifier 1 (Homo sapiens), P63165; actives 0.33% (n = 360,000); SUMO1 binding to a labelled peptide, TR-FRET, 1 h; inhibition, % at 20 µM; in the data active = inhibition above about 37%
Target sequence (P63165 whole entry, looked up): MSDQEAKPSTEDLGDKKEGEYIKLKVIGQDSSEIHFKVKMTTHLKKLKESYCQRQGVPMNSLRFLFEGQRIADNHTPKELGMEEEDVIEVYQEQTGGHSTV
DNMT1 block: human DNMT1 methyltransferase inhibitors, primary screen, biochemical, molecular beacon, fluorescence, HinP1I cleavage, uHTS | DNA (cytosine-5)-methyltransferase 1 (Homo sapiens), P26358 | inhibition (reported as % activation of signal), % at 10 µM | actives 0.83% (n = 360,000) | AID 588458, 2011; in the data active = inhibition above about 50%
Scp-1 inhibitor: Scp-1 phosphatase inhibitors, primary screen, biochemical, colorimetric, uHTS; Carboxy-terminal domain RNA polymerase II polypeptide A small phosphatase 1 (Homo …; Recombinant Scp1, phosphopeptide, malachite green phosphate absorbance; inhibition, % at 20 µM; actives 0.88% (n = 340,000);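 active = inhibition above about 50% at 20 µM, limit read from the data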
Target sequence (Q9GZU7 76-261 limits assumed): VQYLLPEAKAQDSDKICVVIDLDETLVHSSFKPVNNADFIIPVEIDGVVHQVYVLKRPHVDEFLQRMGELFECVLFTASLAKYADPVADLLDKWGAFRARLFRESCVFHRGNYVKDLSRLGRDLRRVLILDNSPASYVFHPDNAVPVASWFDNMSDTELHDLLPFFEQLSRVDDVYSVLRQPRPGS
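assay system = SCP-1 phosphatase catalytic domain, residues 76-261 | buffer or medium = 50 mM Tris acetate pH 5.5, 0.005% Tween-20, 10 mM MgCl2 | incubation = enzyme reaction 45 min at room temperature, colour 5 min, stabilisation 30 min | signal = Phosphate-binding colour reagent, absorbance read at 630 nm | measure = % inhibition at 20 µM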
LMPTP block: LMPTP phosphatase inhibitors, primary screen, biochemical, fluorescence intensity, uHTS. recombinant LMPTP-A, OMFP fluorogenic substrate. inhibition, % at 20 µM. actives 0.22% (n = 360,000). AID 651560, 2012;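 active = compounds that cut the enzyme signal by at least half of the control window in the single-dose screen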
Target sequence (P24666 whole entry, looked up): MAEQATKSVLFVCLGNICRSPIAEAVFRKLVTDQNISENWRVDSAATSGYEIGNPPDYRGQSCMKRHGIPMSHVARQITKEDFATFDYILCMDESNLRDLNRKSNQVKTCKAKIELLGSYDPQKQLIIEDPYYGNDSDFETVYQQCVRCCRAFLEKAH
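test system = LMPTP-A | amount = 0.625 nM LMPTP-A final | reagent = fluorogenic phosphatase substrate OMFP at 400 µM final | incubation = 50 min at room temperature | benchmarks = no-enzyme low control, uninhibited high control | medium = Bis-Tris pH 6.0, DTT, detergent | signal = fluorescence intensity of OMFP turnover product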
Scp1 confirm: Scp-1 phosphatase inhibitors, retest, confirmation, biochemical, colorimetric, single concentration; AID 540281, 2011; actives 61% (n = 2,500); inhibition, % at 20 µM; recombinant SCP-1 catalytic domain, phosphate release, malachite green absorbance; shares compounds with Scp-1 inhibitor
MG interference: colorimetric readout interference by compounds, confirmation, artefact control for Scp-1 inhibitor project, biochemical, single concentration. apparent inhibition (interference), % at 20 µM. 2,500 tested, under 10 active. shares compounds with Scp-1 inhibitor. AID 540313, 2011. Colorimetric interference counterscreen, malachite green absorbance 630 nm;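 note: compounds added after enzyme reaction finished so only phosphate colour detection is probed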
Scp1 DSF: Scp-1 binding by thermal shift, confirmation, orthogonal assay for Scp-1 inhibitor project, biophysical, differential scanning fluorimetry. actives 25% (n = 1,500). Recombinant SCP1, Sypro Orange thermal shift Tm. AID 540329, 2011. thermal shift relative to vanadate control, % at 40 µM. shares compounds with Scp-1 inhibitor;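 active = substances whose mean melting-temperature shift, as a percentage of the reference inhibitor's shift, reaches about 5.3%, limit read from the data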
Numbers stand for hits.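 Rule for the calls, unless noted: active = inhibition of at least 30% at 20 µM; inactive = the rest.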

COc1cc(C2CC(=O)NC3=C2C(=O)CC(C)(C)C3)ccc1O (configuration not stated) was read as STEP block inactive, SUMO1-SIM PPI inactive, DNMT1 block inactive, Scp-1 inhibitor inactive, LMPTP block inactive, Scp1 confirm inactive and MG interference inactive.
Cc1csc2ncc(C(=O)N3CCCc4ccccc43)c(=O)n12 was read as STEP block inactive, SUMO1-SIM PPI inactive, DNMT1 block inactive, Scp-1 inhibitor 87, LMPTP block inactive, Scp1 confirm inactive and MG interference inactive.
`CCC(C)Sc1ccc([C@@H]2[C@H]3C(=O)N(CC)C(=O)[C@H]3[C@]3(C(=O)OC)CCCN23)cc1OC` (some centres not stated) gave STEP block inactive, SUMO1-SIM PPI inactive, DNMT1 block inactive, Scp-1 inhibitor inactive and LMPTP block inactive.
Screening CC(/C=C/c1ccccc1F)=N\NC(=O)c1ccc(Cl)cc1 returned STEP block inactive, SUMO1-SIM PPI inactive, DNMT1 block inactive, Scp-1 inhibitor 52, LMPTP block inactive, Scp1 confirm inactive and MG interference inactive.
Screening COc1ccc(Cl)cc1NC(=O)NCCN1CCNC1=O returned STEP block inactive, SUMO1-SIM PPI inactive, DNMT1 block inactive, Scp-1 inhibitor inactive, LMPTP block inactive, Scp1 confirm inactive and MG interference inactive.
C[C@H](CO)N1C[C@H](C)[C@@H](CN(C)C(=O)Nc2ccccc2)Oc2ccc(NC(=O)Nc3ccccc3)cc2C1=O was read as STEP block inactive, SUMO1-SIM PPI inactive, DNMT1 block inactive, Scp-1 inhibitor 71, LMPTP block inactive, Scp1 confirm inactive and MG interference inactive.
For CC(C(=O)Nc1cc([N+](=O)[O-])ccc1Cl)N1CCN(c2ccc(O)cc2)CC1 (configuration not stated) the results were STEP block inactive, SUMO1-SIM PPI inactive, DNMT1 block inactive, Scp-1 inhibitor 57, LMPTP block inactive, Scp1 confirm inactive and MG interference inactive.
`CCN(CC)c1ccc(S(=O)(=O)N2CCCCC2)cc1NC(=O)CSCc1c(C)noc1C` gave STEP block inactive, SUMO1-SIM PPI inactive, DNMT1 block inactive, Scp-1 inhibitor inactive and LMPTP block inactive.
For Cc1ccc(N=Nc2c(C)[nH]n(C(N)=S)c2=O)cc1 the results were STEP block inactive, SUMO1-SIM PPI inactive, DNMT1 block inactive, Scp-1 inhibitor inactive and LMPTP block inactive.
CN(/N=C/c1cccnc1)c1cnn(-c2ccc(F)c(Cl)c2)c(=O)c1Cl was read as STEP block inactive, SUMO1-SIM PPI inactive, DNMT1 block inactive, Scp-1 inhibitor 75, LMPTP block inactive, Scp1 confirm 39, MG interference inactive and Scp1 DSF inactive.
Screening O=C(CCCOc1ccc(Cl)cc1)NCCc1ccccc1 returned STEP block inactive, SUMO1-SIM PPI inactive, DNMT1 block inactive, Scp-1 inhibitor inactive and LMPTP block inactive.
For CCOC(=O)N1CCN(C(=O)CSc2ncnc3ccccc23)CC1 the results were STEP block inactive, SUMO1-SIM PPI inactive, DNMT1 block inactive, Scp-1 inhibitor 54, LMPTP block inactive, Scp1 confirm inactive and MG interference inactive.
CC1(c2nnnn2-c2ccc3c(c2)OCCO3)CCC(=O)N1CC1CCCCC1 (configuration not stated) was read as SUMO1-SIM PPI inactive and LMPTP block inactive.
COc1ccc(C(C)(O)c2nc(-c3csc4ccccc34)cs2)cc1 (configuration not stated) was read as STEP block inactive, SUMO1-SIM PPI inactive, DNMT1 block inactive and LMPTP block inactive.
`Cc1cc(C(=O)N/N=C/c2cc(Br)ccc2OC(=O)c2ccccc2Cl)n[nH]1` gave STEP block inactive, SUMO1-SIM PPI inactive, DNMT1 block inactive, Scp-1 inhibitor inactive and LMPTP block inactive.
C[C@H](CO)N1C[C@H](C)[C@@H](CN(C)C(=O)Nc2ccccc2)Oc2ccc(NC(=O)c3ccncc3)cc2C1=O was read as STEP block inactive, SUMO1-SIM PPI inactive, DNMT1 block inactive, Scp-1 inhibitor 75, LMPTP block inactive, Scp1 confirm inactive and MG interference inactive.
CCn1c(/C=C/c2c(C)n(CC)c3ccccc23)nc2ccccc2c1=O was read as STEP block inactive, SUMO1-SIM PPI inactive, DNMT1 block inactive, Scp-1 inhibitor inactive and LMPTP block inactive.
For CCc1ccc(NC(=O)CC2C(=O)NCCN2C(=O)c2ccc(F)cc2)cc1 (configuration not stated) the results were STEP block inactive, SUMO1-SIM PPI inactive, DNMT1 block inactive, Scp-1 inhibitor inactive, LMPTP block inactive, Scp1 confirm inactive and MG interference inactive.
Screening COc1cc(NC(=O)c2ccc3c(c2)C(=O)N(CCC(C)C)C3=O)c(C(=O)O)cc1OC returned STEP block 61, SUMO1-SIM PPI inactive, DNMT1 block inactive, Scp-1 inhibitor 72, LMPTP block inactive, Scp1 confirm 60, MG interference inactive and Scp1 DSF 6.1.
`CCOC(=O)N1CCC(N2CC34C=CC(O3)C(C(=O)Nc3ccc(F)cc3)C4C2=O)CC1` (configuration not stated) gave STEP block inactive, SUMO1-SIM PPI inactive, DNMT1 block inactive, Scp-1 inhibitor 90, LMPTP block inactive, Scp1 confirm inactive and MG interference inactive.
